In ChEMBL document CHEMBL1133529, “Solid-phase synthesis and biological evaluation of a combinatorial library of philanthotoxin analogues” (J Med Chem, 2000) one finds IC50 data, which are given here for 17 compounds.

The target in test [1] is T1, Acetylcholine receptor; alpha1/beta1/delta/gamma (Homo sapiens, UniProt P02708+P07510+P11230+Q07001). Description: Antagonist activity at human muscle-type nAChR (embryonic muscle) expressed in TE671 cells; (end value). The class given is functional, cell-based, TE-671. Summed up:
(§1)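 Whole-cell patch clamp of TE671 cells (embryonic muscle-type nAChR) at 17-23 °C. Pipette: 140 mM CsCl, 1 mM CaCl2, 11 mM EDTA, 5 mM HEPES pH 7.2. Compound co-applied with 10 µM acetylcholine as 1-s pulses ≥30 s apart; IC50 from peak and end currents.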

Test [2] deals with T1, Acetylcholine receptor; alpha1/beta1/delta/gamma. Kind of test: Antagonist activity at human muscle-type nAChR (embryonic muscle) expressed in TE671 cells; (peak value). The class given is functional, cell-based, TE-671. Summed up: as §1
A short description of test [3]: Tested for antagonist activity on non-NMDAR expressed in Xenopus Oocytes from rat brain mRNA. The class given is functional, cell-based. Summed up:
(§2)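 Xenopus laevis oocytes injected with rat brain RNA, kept at 18 °C ≥3 days, voltage-clamped at -80 mV. Bath saline: 120 mM NaCl, 2 mM KCl, 1.8 mM CaCl2, 10 mM HEPES pH 7.5. 100 µM kainic acid perfused 120 s, antagonist co-applied 40-80 s. IC50 from decrease of kainate-evoked current.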

Test [4] can be described thus: Tested for antagonist activity on non-NMDAR (expressed in Xenopus Oocytes) from rat brain mRNA. Format: functional, cell-based. Put shortly: as §2

T1 sequence (P02708 whole entry): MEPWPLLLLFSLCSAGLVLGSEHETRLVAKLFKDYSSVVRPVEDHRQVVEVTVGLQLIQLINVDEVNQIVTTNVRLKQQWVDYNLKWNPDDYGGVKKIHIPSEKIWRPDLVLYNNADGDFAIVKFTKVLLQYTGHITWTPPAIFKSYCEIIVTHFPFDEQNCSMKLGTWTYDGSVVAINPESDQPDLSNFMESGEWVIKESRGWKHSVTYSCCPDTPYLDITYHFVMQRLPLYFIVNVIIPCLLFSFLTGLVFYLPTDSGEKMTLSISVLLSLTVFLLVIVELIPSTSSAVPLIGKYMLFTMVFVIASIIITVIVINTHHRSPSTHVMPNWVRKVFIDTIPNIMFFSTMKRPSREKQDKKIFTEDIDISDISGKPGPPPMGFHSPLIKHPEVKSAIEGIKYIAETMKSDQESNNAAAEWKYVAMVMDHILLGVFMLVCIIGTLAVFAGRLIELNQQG
T1 sequence (P07510 whole entry): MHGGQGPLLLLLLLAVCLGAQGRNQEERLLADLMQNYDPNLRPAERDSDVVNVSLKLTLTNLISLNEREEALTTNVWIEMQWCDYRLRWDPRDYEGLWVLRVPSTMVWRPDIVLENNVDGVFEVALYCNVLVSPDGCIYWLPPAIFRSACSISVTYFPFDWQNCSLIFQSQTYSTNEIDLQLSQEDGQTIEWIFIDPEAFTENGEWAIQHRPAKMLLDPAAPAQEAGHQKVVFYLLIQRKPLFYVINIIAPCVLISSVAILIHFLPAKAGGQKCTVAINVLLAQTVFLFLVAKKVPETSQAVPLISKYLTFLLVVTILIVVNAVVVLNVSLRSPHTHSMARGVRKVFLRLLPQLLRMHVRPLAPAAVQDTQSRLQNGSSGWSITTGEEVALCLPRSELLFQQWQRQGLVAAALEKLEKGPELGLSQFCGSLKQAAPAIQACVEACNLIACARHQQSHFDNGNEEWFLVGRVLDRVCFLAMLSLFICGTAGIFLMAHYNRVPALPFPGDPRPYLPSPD
T1 sequence (P11230 whole entry): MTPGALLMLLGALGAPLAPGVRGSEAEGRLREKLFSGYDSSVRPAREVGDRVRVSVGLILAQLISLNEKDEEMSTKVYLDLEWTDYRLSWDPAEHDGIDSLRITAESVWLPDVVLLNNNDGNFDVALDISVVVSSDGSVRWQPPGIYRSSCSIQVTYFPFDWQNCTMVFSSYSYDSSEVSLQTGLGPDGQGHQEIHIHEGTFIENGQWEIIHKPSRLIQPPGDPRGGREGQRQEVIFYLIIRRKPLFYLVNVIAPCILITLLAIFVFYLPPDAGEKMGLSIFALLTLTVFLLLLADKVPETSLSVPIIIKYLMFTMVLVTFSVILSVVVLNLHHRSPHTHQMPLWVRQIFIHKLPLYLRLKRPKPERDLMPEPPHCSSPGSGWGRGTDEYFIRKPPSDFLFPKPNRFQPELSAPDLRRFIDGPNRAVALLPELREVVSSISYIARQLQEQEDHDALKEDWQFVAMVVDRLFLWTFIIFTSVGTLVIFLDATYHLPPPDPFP
T1 sequence (Q07001 whole entry): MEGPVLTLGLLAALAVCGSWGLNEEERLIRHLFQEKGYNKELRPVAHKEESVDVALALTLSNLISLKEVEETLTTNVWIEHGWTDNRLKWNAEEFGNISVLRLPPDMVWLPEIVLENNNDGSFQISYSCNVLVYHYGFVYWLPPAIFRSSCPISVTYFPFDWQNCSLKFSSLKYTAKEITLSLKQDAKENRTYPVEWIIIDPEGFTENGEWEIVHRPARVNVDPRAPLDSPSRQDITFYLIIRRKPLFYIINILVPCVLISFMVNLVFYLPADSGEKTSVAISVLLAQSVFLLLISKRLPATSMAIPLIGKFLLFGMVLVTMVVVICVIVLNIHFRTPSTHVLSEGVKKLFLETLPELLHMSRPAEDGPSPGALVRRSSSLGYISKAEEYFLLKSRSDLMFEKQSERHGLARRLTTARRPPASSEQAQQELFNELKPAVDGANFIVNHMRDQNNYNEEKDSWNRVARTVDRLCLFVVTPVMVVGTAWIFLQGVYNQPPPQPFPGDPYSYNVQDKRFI

By IC50 is commonly meant the concentration that gives 50% inhibition. Higher therefore signals weaker potency in that assay. Turning to `NCCCNCCCCNCCCNC(=O)[C@H](Cc1ccc(O)cc1)NC(=O)Cc1ccccc1`, the figures for the IC50 in test [1], in test [2] and in test [3] were 22.3 µM, 249 µM and 0.015 µM, respectively.

As to `NCCCNCCCCNCCCNC(=O)[C@H](Cc1ccc(O)cc1)NC(=O)CC1CCCCC1`, the figures for the 50% inhibitory concentration (IC50) in test [1], in test [2] and in test [3] were 13.2 µM, 86.9 µM and 0.18 µM, respectively.

Regarding `NCCCOCCCCOCCCNC(=O)[C@H](Cc1ccc(O)cc1)NC(=O)Cc1ccccc1`, the IC50 came to 12.6 µM in test [1] and 35 µM in test [2].

As to `NCCCOCCCCOCCCNC(=O)[C@H](Cc1ccc(O)cc1)NC(=O)CC1CCCCC1`, the IC50 was 5.69 µM in test [1] and 25.9 µM in test [2].

For the compound `NCCCCCCCCCCCCNC(=O)[C@H](Cc1ccc(O)cc1)NC(=O)CC1CCCCC1`, the concentration for half-maximal inhibition (IC50) in test [1] is 151 µM; in test [2], above 1000 µM.

Turning to `NCCCCCCCCCCCCNC(=O)[C@H](Cc1ccc(O)cc1)NC(=O)Cc1ccccc1`, the IC50 is 17.2 µM in test [1] and 388 µM in test [2].

In the case of `NCCCNCCCCNCCCNC(=O)[C@H](Cc1cccc(O)c1)NC(=O)Cc1ccccc1`, the results for the IC50 in test [1] and in test [2] were 10.1 µM and 98.2 µM, respectively.

For `NCCCCCCCCCCCCNC(=O)[C@H](Cc1cccc(O)c1)NC(=O)Cc1ccccc1`, the IC50 in test [1] turned out to be 8.05 µM; in test [2], 105 µM.

For `NCCCOCCCCOCCCNC(=O)[C@H](Cc1cccc(O)c1)NC(=O)Cc1ccccc1`, the 50% inhibitory concentration (IC50) in test [1] is 25.3 µM; in test [2], 50.9 µM.

For the compound `CCCC(=O)N[C@@H](Cc1ccc(O)cc1)C(=O)NCCCOCCCCOCCCN`, the IC50 in test [1] is 10.9 µM; in test [2], 72.7 µM; in test [4], above 100 µM.

With `CCCC(=O)N[C@@H](Cc1ccc(O)cc1)C(=O)NCCCCCCCCCCCCN`, the IC50 in test [1] was 0.79 µM; in test [2] it was 15.1 µM; in test [4], above 100 µM.

Consider `CCCC(=O)N[C@@H](Cc1cccc(O)c1)C(=O)NCCCOCCCCOCCCN`, for which the results for the 50% inhibitory concentration (IC50) in test [1] and in test [2] were 42.6 µM and 110 µM, respectively.

As for `NCCCNCCCCNCCCNC(=O)[C@H](Cc1cccc(O)c1)NC(=O)CC1CCCCC1`, the figures for the IC50 in test [1] and in test [2] were 5.33 µM and 59.8 µM, respectively.

For the compound `NCCCOCCCCOCCCNC(=O)[C@H](Cc1cccc(O)c1)NC(=O)CC1CCCCC1`, the concentration for half-maximal inhibition (IC50) in test [1] amounted to 4.47 µM; in test [2], 30.7 µM.

For `CCCC(=O)N[C@@H](Cc1cccc(O)c1)C(=O)NCCCCCCCCCCCCN`, the IC50 came out at 2.43 µM in test [1] and 104 µM in test [2].

Consider `CCCC(=O)N[C@@H](Cc1cccc(O)c1)C(=O)NCCCNCCCCNCCCN`, for which the IC50 in test [1] was 117 µM; in test [2], above 1000 µM.

In the case of `CCCC(=O)N[C@@H](Cc1ccc(O)cc1)C(=O)NCCCNCCCCNCCCN` [PHILANTHOTOXIN 343], the half-inhibitory concentration (IC50) in test [1] amounted to 11.8 µM; in test [2] it was 56.7 µM; in test [4] it was 0.75 µM.
